In ChEMBL document CHEMBL1144880, “Identification of phenylisoxazolines as novel and viable antibacterial agents active against Gram-positive pathogens” (J Med Chem, 2003) one finds MIC data, which are given here for eleven molecules.

Molecules are shown by their SMILES. Converted amounts (≈) assume the structure as drawn.

Common to all, as to assay type: functional
For one assay, the system named is Enterococcus faecalis. As to the kind of experiment: In vitro minimum inhibitory concentration (MIC) against Enterococcus faecalis UC9217. Put shortly: (§1)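 MIC determined by standard broth microdilution, defined as the lowest drug concentration (µg/mL) inhibiting visible growth.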
Assay [1] relates to Staphylococcus epidermidis. As to the kind of experiment: In vitro minimum inhibitory concentration (MIC) against Staphylococcus epidermidis UC12084. Put shortly:
as §1

In the next assay the test system is Moraxella catarrhalis. As to the kind of experiment: In vitro minimum inhibitory concentration (MIC) against Moraxella catarrhalis UC30610. The procedure, abridged: as §1
The test system of a further assay is Haemophilus influenzae. Description: In vitro minimum inhibitory concentration (MIC) against Haemophilus influenzae UC30063. Put shortly:
as §1

The test system of another assay is Streptococcus pneumoniae. Description: In vitro minimum inhibitory concentration (MIC) against Streptococcus pneumoniae UC9912. The procedure, abridged: as §1
Assay [2] deals with Staphylococcus aureus. Description: In vitro minimum inhibitory concentration (MIC) against Staphylococcus aureus UC9213. The procedure, abridged:
as §1

Assay [3] has as its system Staphylococcus aureus. As to the kind of experiment: In vitro minimum inhibitory concentration (MIC) against Staphylococcus aureus UC12673. The procedure, abridged:
as §1

The test system of a further assay is Escherichia coli. Description: In vitro minimum inhibitory concentration (MIC) against Escherichia coli UC6674. Put shortly:
as §1

In the case of `CC(=O)NCC1CC(c2cc(F)c(N3CCOCC3)c(Cl)c2)=NO1` (stereo not drawn), the MIC is 16 µg/mL (≈ 45 µM) in the assay with Enterococcus faecalis; 8 µg/mL (≈ 22.5 µM) in assay [1]; greater than 16 µg/mL against Moraxella catarrhalis; greater than 16 µg/mL against Haemophilus influenzae; 4 µg/mL (≈ 11.2 µM) against Streptococcus pneumoniae; 8 µg/mL (≈ 22.5 µM) in the assay on Staphylococcus aureus [2]. Besides, the MIC in the assay on Staphylococcus aureus [3] was 8 µg/mL (≈ 22.5 µM); with Escherichia coli it was greater than 16 µg/mL.

For the molecule `CC(=O)NC[C@H]1CC(c2ccc(-n3cccn3)c(F)c2)=NO1`, the MIC is 16 µg/mL (≈ 52.9 µM) against Enterococcus faecalis; 4 µg/mL (≈ 13.2 µM) in assay [1]; greater than 16 µg/mL with Moraxella catarrhalis; greater than 16 µg/mL against Haemophilus influenzae; 4 µg/mL (≈ 13.2 µM) against Streptococcus pneumoniae; 16 µg/mL (≈ 52.9 µM) against Staphylococcus aureus [2]. For the same molecule, the values for the MIC against Staphylococcus aureus [3] and with Escherichia coli were 16 µg/mL (≈ 52.9 µM) and greater than 16 µg/mL, respectively.

With `COC(=O)N1CC=C(c2ccc(-c3cc(CNC(C)=O)on3)cc2)CC1`, the MIC (in the assay on Enterococcus faecalis; in assay [1]; in the assay on Moraxella catarrhalis; in the assay on Haemophilus influenzae; with Streptococcus pneumoniae; against Staphylococcus aureus [2]) was greater than 16 µg/mL each time. Moreover, the MIC in the assay with Staphylococcus aureus [3] and in the assay with Escherichia coli was greater than 16 µg/mL in each case.

Turning to `CC(=O)NC[C@H]1CC(c2ccc(-n3cccc3)c(F)c2)=NO1`, the MIC is 4 µg/mL (≈ 13.3 µM) in the assay with Enterococcus faecalis; 0.5 µg/mL (≈ 1.66 µM) in assay [1]; 16 µg/mL (≈ 53.1 µM) in the assay with Moraxella catarrhalis; greater than 16 µg/mL against Haemophilus influenzae; 0.5 µg/mL (≈ 1.66 µM) against Streptococcus pneumoniae; 2 µg/mL (≈ 6.64 µM) against Staphylococcus aureus [2]. Moreover, the MIC against Staphylococcus aureus [3] was 2 µg/mL (≈ 6.64 µM); against Escherichia coli it was greater than 16 µg/mL.

For the molecule `COC(=O)N1CC=C(c2ccc(C3=NOC(CNC(C)=O)C3)cc2)CC1` (stereo not drawn), the MIC is 16 µg/mL (≈ 44.8 µM) in the assay with Enterococcus faecalis; 8 µg/mL (≈ 22.4 µM) in assay [1]; greater than 16 µg/mL in the assay with Moraxella catarrhalis; greater than 16 µg/mL against Haemophilus influenzae; 4 µg/mL (≈ 11.2 µM) with Streptococcus pneumoniae; 16 µg/mL (≈ 44.8 µM) in the assay with Staphylococcus aureus [2]. The MIC in the assay with Staphylococcus aureus [3] was 16 µg/mL (≈ 44.8 µM); in the assay with Escherichia coli, greater than 16 µg/mL.

In the case of `CC(=O)NC[C@H]1CC(c2cc(F)c(N3CCNCC3)c(F)c2)=NO1`, the MIC came out at 4 µg/mL (≈ 11.8 µM) with Enterococcus faecalis; 0.5 µg/mL (≈ 1.48 µM) in assay [1]; 8 µg/mL (≈ 23.6 µM) against Moraxella catarrhalis; 8 µg/mL (≈ 23.6 µM) against Haemophilus influenzae; 0.25 µg/mL (≈ 0.739 µM) with Streptococcus pneumoniae; 4 µg/mL (≈ 11.8 µM) against Staphylococcus aureus [2]. For the same molecule, the MIC in the assay with Staphylococcus aureus [3] was 4 µg/mL (≈ 11.8 µM); with Escherichia coli, greater than 16 µg/mL.

As for `CC(=O)NC[C@H]1CC(c2ccc(-n3ccc(C#N)c3)c(F)c2)=NO1`, the MIC against Enterococcus faecalis was 1 µg/mL (≈ 3.06 µM); in assay [1] it was 0.25 µg/mL (≈ 0.766 µM); against Moraxella catarrhalis it was 4 µg/mL (≈ 12.3 µM); in the assay with Haemophilus influenzae it was 16 µg/mL (≈ 49 µM); with Streptococcus pneumoniae, less than 0.125 µg/mL; against Staphylococcus aureus [2], 1 µg/mL (≈ 3.06 µM). For the same molecule, the MIC in the assay with Staphylococcus aureus [3] is 0.5 µg/mL (≈ 1.53 µM); against Escherichia coli, greater than 16 µg/mL.

Regarding `CC(=O)NC[C@@H]1CC(c2ccc(N3CCN(C(=O)CO)CC3)c(F)c2)=NO1`, the MIC (against Enterococcus faecalis; in assay [1]; against Moraxella catarrhalis; in the assay on Haemophilus influenzae; against Streptococcus pneumoniae; against Staphylococcus aureus [2]) was greater than 16 µg/mL throughout. Further, the MIC in the assay with Staphylococcus aureus [3] and with Escherichia coli was greater than 16 µg/mL throughout.

With `CC(=O)NCC1CC(c2ccc(C3=CCN(C(=O)CO)CC3)cc2)=NO1` (racemic), the MIC in the assay with Enterococcus faecalis is 8 µg/mL (≈ 22.4 µM); in assay [1], 4 µg/mL (≈ 11.2 µM); in the assay on Moraxella catarrhalis, greater than 16 µg/mL; in the assay with Haemophilus influenzae, greater than 16 µg/mL; against Streptococcus pneumoniae, 2 µg/mL (≈ 5.6 µM); with Staphylococcus aureus [2] it was 4 µg/mL (≈ 11.2 µM). In addition, the results for the MIC with Staphylococcus aureus [3] and with Escherichia coli were 4 µg/mL (≈ 11.2 µM) and greater than 16 µg/mL, respectively.

As for `CC(=O)NC[C@H]1CC(c2ccc(F)c(F)c2)=NO1`, the MIC (in the assay on Enterococcus faecalis; in assay [1]; with Moraxella catarrhalis; with Haemophilus influenzae; with Streptococcus pneumoniae; in the assay with Staphylococcus aureus [2]) was greater than 16 µg/mL in each case. For the same molecule, the MIC in the assay with Staphylococcus aureus [3] and with Escherichia coli was greater than 16 µg/mL throughout.

As to `CC(=O)NCC1CC(c2ccc(C3=CCN(C(C)=O)CC3)cc2)=NO1` (stereo not drawn), the MIC is 8 µg/mL (≈ 23.4 µM) against Enterococcus faecalis; 4 µg/mL (≈ 11.7 µM) in assay [1]; greater than 16 µg/mL against Moraxella catarrhalis; greater than 16 µg/mL with Haemophilus influenzae; 2 µg/mL (≈ 5.86 µM) in the assay with Streptococcus pneumoniae; 8 µg/mL (≈ 23.4 µM) against Staphylococcus aureus [2]. In addition, the values for the MIC in the assay with Staphylococcus aureus [3] and in the assay with Escherichia coli were 8 µg/mL (≈ 23.4 µM) and greater than 16 µg/mL, respectively.
